Data reported in ChEMBL document CHEMBL4118199 (J Med Chem, 2018).

Assays:
[1] = Stability in pH 7.4 PBS buffer at 1 mM after 1 hr by HPLC analysis; type: physicochemical; conditions: read-out: Stability
Procedure, shortened: (§1)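 Compound in DMSO added to 1x PBS adjusted with HCl/NaOH to pH 6.5, 7.4 or 8.0, giving about 1 mM final. Sulfonyl fluoride hydrolysis followed by analytical HPLC over 12 h. Peak measured right after buffer addition set as 0 h reference. Reported as residual % of intact R-SO2F.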

[2] = Stability in pH 8 PBS buffer at 1 mM after 2 hrs by HPLC analysis; type: physicochemical; conditions: read-out: Stability; procedure, shortened: as §1
[3] = Stability in pH 6.5 PBS buffer at 1 mM after 12 hrs by HPLC analysis; type: physicochemical; conditions: read-out: Stability; procedure, shortened: as §1
Homo sapiens [4] = species on record: Homo sapiens; test: Selectivity ratio of IC50 for human 20S constitutive proteasome beta-5 to IC50 for human 20S constitutive proteasome beta-2
[5] = Stability in pH 7.4 PBS buffer at 1 mM after 6 hrs by HPLC analysis; type: physicochemical; conditions: read-out: Stability; procedure, shortened: as §1
Homo sapiens [6] = species on record: Homo sapiens; test: Selectivity ratio of IC50 for human 20S immunoproteasome beta-5 to IC50 for human 20S immunoproteasome beta-2
[7] = target: T1, Proteasome subunit beta type-8 (Homo sapiens, UniProt P28062); test: Inhibition of human 20S immunoproteasome beta-5 using Suc-LLVY-AMC as substrate after 60 mins by fluorescence assay
T1 sequence (P28062 whole entry): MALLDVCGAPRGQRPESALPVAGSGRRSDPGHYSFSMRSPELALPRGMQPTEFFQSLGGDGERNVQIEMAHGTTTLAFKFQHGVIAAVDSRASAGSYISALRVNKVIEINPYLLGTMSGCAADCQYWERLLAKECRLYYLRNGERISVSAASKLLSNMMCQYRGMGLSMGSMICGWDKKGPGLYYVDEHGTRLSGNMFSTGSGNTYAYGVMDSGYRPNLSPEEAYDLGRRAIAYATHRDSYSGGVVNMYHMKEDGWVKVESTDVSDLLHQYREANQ
Procedure, shortened: (§2)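 Purified 20S proteasome (final 2.5 nM) in kit assay buffer. Inhibitors preincubated 60 min at ambient temperature with shaking, final concentrations 0.1 nM–400 µM. Fluorogenic substrate at final 100 µM. Fluorescence (ex 360 nm, em 460 nm) read kinetically for 2 h at 25 °C. Duplicates, three repetitions. IC50 obtained from a Hill-equation fit of % residual activity against log concentration.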

[8] = target: T2, Proteasome subunit beta type-10 (Homo sapiens, UniProt P40306); test: Inhibition of human 20S immunoproteasome beta-2 using Bz-VGR-AMC as substrate after 60 mins by fluorescence assay; procedure, shortened: as §2
T2 sequence (P40306 whole entry): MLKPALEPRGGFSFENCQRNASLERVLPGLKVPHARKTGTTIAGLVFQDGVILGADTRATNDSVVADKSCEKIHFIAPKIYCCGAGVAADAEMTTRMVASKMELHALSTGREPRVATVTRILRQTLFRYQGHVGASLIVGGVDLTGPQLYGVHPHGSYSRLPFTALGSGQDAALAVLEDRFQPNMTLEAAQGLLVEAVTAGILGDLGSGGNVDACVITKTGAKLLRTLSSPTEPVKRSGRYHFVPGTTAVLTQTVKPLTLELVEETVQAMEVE

[9] = target: T3, Proteasome Macropain subunit MB1 (Homo sapiens, UniProt P28074); test: Inhibition of human 20S constitutive proteasome beta-5 using Suc-LLVY-AMC as substrate after 60 mins by fluorescence assay
T3 sequence (P28074 whole entry): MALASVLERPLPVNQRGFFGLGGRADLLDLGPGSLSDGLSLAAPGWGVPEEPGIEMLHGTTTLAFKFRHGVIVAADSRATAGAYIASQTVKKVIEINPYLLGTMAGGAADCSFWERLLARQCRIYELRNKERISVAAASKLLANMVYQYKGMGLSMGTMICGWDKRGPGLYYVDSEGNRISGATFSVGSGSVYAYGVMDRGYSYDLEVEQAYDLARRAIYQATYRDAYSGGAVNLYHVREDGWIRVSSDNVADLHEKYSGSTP
Procedure, shortened: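 Inhibitors preincubated 60 min at ambient temperature with shaking, final concentrations 0.1 nM–400 µM. Fluorogenic substrate at final 100 µM. Duplicates, three repetitions. IC50 obtained from a Hill-equation fit of % residual activity against log concentration.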

SMILES	remaining at 1 h, 1000 µM [1] [%]	remaining at 2 h, 1000 µM [2] [%]	remaining at 12 h, 1000 µM [3] [%]	Ratio IC50 (Homo sapiens [4])	remaining at 6 h, 1000 µM [5] [%]	Ratio IC50 (Homo sapiens [6])	IC50 [7] [µM]	IC50 [8] [µM]	IC50 [9] [µM]
CC(C)C[C@H](NC(=O)[C@H](CC(C)C)NC(=O)[C@@H](N)Cc1ccccc1)C(=O)N[C@@H](CCCNC(=N)N)CS(=O)(=O)F	90	50	75	560	≥ 50	> 1000	> 100	0.21	140
CC(C)C[C@H](NC(=O)[C@H](Cc1ccccc1)N=[N+]=[N-])C(=O)N[C@@H](CC(C)C)C(=O)N[C@@H](Cc1ccc(CN)cc1)CS(=O)(=O)F	90	50	75	66	≥ 50	24	3.1	0.13	8.9
CC(=O)N[C@@H](Cc1ccccc1)C(=O)N[C@@H](CC(C)C)C(=O)N[C@@H](CC(C)C)C(=O)N[C@@H](CCCNC(=N)N)CS(=O)(=O)F	90	50	75	70	≥ 50				69
CC(C)C[C@H](NC(=O)[C@H](CC(C)C)NC(=O)[C@H](Cc1ccccc1)NC(=O)OC(C)(C)C)C(=O)N[C@@H](CCCNC(=N)N)CS(=O)(=O)F	90	50	75	40	≥ 50				27.8
CC(C)C[C@H](NC(=O)[C@H](CC(C)C)NC(=O)[C@H](Cc1ccccc1)NC(=O)OCc1ccccc1)C(=O)N[C@@H](CCCNC(=N)N)CS(=O)(=O)F	90	50	75	45	≥ 50	17	6.7	0.4	6.7
CC(C)C[C@H](NC(=O)[C@H](Cc1ccccc1)N=[N+]=[N-])C(=O)N[C@@H](CC(C)C)C(=O)N[C@H](/C=C/S(C)(=O)=O)Cc1ccc(CN)cc1							1.8	0.0275	
CC(C)C[C@H](NC(=O)[C@H](Cc1ccccc1)N=[N+]=[N-])C(=O)N[C@@H](CC(C)C)C(=O)N[C@@H](CCCCN)CS(=O)(=O)F	90	50	75	96	≥ 50				67
CC(C)C[C@H](NC(=O)[C@H](CC(C)C)NC(=O)[C@@H](N)Cc1ccccc1)C(=O)N[C@@H](Cc1ccc(N)cc1)CS(=O)(=O)F	90	50	75	4.3	≥ 50	2.3	0.45	0.2	0.95
